ChEMBL document CHEMBL1122757, “Angiotensin II: dependence of hormone affinity on the electronegativity of a single side chain” (1984)
Square brackets hold non-standard residues; d marks the D form. Peptide text beside a SMILES is read from it. Sar = CNCC(=O)O

What was measured:
[1] = molecular target: T1, Type-1 angiotensin II receptor (Bos taurus) (UniProt P25104); experiment: Displacement of [3H]AT from angiotensin II receptor in bovine adrenocortical membranes; format: cell membranes
T1 sequence (whole entry): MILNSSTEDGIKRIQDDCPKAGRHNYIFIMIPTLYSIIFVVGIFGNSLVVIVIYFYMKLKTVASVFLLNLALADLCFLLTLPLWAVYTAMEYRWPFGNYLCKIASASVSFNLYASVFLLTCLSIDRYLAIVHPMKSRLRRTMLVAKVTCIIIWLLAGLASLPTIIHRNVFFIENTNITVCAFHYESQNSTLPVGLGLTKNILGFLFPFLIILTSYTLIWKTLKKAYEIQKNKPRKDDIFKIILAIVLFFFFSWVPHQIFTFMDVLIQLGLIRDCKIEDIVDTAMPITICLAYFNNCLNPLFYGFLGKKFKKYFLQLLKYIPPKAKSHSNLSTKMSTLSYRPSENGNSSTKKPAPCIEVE
Outline: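 Bovine adrenal glands taken fresh at slaughter, kept in ice-cold saline and dissected; purified adrenal microsomal membranes (~50-100 μg protein) in 100 μL assay buffer with [Sar1,(3',5'-3H2-4'-NH2)Phe4]AT at 5 × 10^-9 M. Competitor 10^-9 to 10^-4 M. Triplicate, 20 °C, 15 min. Filtration on nitrocellulose, scintillation counting. Nonspecific binding with 10^-4 M unlabeled AT. Specific binding as B/BO. At least nine independent experiments; RA given relative to standard.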

Oryctolagus cuniculus [2] = species: Oryctolagus cuniculus; experiment: In vitro biological activity on rabbit aorta strip.; format: functional
Outline: (§1)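 Isolated rabbit aorta strips under 2 g tension, adjusted during a 60–90-min equilibration, with bath fluid changed every 10–15 min. Peptides added to the tissue bath, concentrations stated as final bath concentrations. Contractile responses recorded with force-displacement transducers.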

Rattus norvegicus [3] = experiment: In vivo biological activity on the blood pressure of the anesthetized rat.; format: functional
Oryctolagus cuniculus [4] = species: Oryctolagus cuniculus; experiment: In vitro biological activity on rabbit aorta strip; format: functional; outline: as §1
Rattus norvegicus [5] = experiment: In vivo biological activity on the blood pressure of the anesthetized rat; format: functional

Activity [1] | Structure (SMILES) | Activity (Oryctolagus cuniculus [2]) | Activity (Rattus norvegicus [3]) | also measured
1.5% | CNCC(=O)N[C@@H](CCCN=C(N)N)C(=O)N[C@H](C(=O)N[C@@H](Cc1cc([N+](=O)[O-])c(O)c([N+](=O)[O-])c1)C(=O)N[C@H](C(=O)N[C@@H](Cc1c[nH]cn1)C(=O)N1CCC[C@@H]1C(=O)N[C@@H](Cc1ccccc1)C(=O)O)C(C)C)C(C)C |  |  | 
28% | CNCC(=O)N[C@@H](CCCN=C(N)N)C(=O)N[C@H](C(=O)N[C@@H](Cc1ccc(N)cc1)C(=O)N[C@H](C(=O)N[C@@H](Cc1c[nH]cn1)C(=O)N1CCC[C@@H]1C(=O)N[C@@H](Cc1ccccc1)C(=O)O)C(C)C)C(C)C |  |  | 
61% | CNCC(=O)N[C@@H](CCCN=C(N)N)C(=O)N[C@H](C(=O)N[C@@H](Cc1ccc(O)c(N=[N+]=[N-])c1)C(=O)N[C@H](C(=O)N[C@@H](Cc1c[nH]cn1)C(=O)N1CCC[C@@H]1C(=O)N[C@@H](Cc1ccccc1)C(=O)O)C(C)C)C(C)C |  |  | 
100% | CNCC(=O)N[C@@H](CCCN=C(N)N)C(=O)N[C@H](C(=O)N[C@@H](Cc1ccc(O)cc1)C(=O)N[C@H](C(=O)N[C@@H](Cc1c[nH]cn1)C(=O)N1CCC[C@@H]1C(=O)N[C@@H](Cc1ccccc1)C(=O)O)C(C)C)C(C)C (H-[Sar]RVYVH[dP]F-OH) |  |  | 
0.5% | CNCC(=O)N[C@@H](CCCN=C(N)N)C(=O)N[C@H](C(=O)N[C@@H](Cc1ccc(S)cc1)C(=O)N[C@H](C(=O)N[C@@H](Cc1c[nH]cn1)C(=O)N1CCC[C@@H]1C(=O)N[C@@H](Cc1ccccc1)C(=O)O)C(C)C)C(C)C |  |  | 
16% | CNCC(=O)N[C@@H](CCCN=C(N)N)C(=O)N[C@H](C(=O)N[C@@H](Cc1cc(I)c(N)c(I)c1)C(=O)N[C@H](C(=O)N[C@@H](Cc1c[nH]cn1)C(=O)N1CCC[C@@H]1C(=O)N[C@@H](Cc1ccccc1)C(=O)O)C(C)C)C(C)C |  |  | 
 | CNCC(=O)N[C@@H](CCCN=C(N)N)C(=O)N[C@H](C(=O)N[C@@H](Cc1ccc(O)c(N=[N+]=[N-])c1)C(=O)N[C@H](C(=O)N[C@@H](Cc1c[nH]cn1)C(=O)N1CCC[C@H]1C(=O)N[C@@H](Cc1ccccc1)C(=O)O)C(C)C)C(C)C | 63% | 63% | 
 | CNCC(=O)N[C@@H](CCCN=C(N)N)C(=O)N[C@H](C(=O)N[C@@H](Cc1ccc([N+](=O)[O-])cc1)C(=O)N[C@H](C(=O)N[C@@H](Cc1c[nH]cn1)C(=O)N1CCC[C@H]1C(=O)N[C@@H](Cc1ccccc1)C(=O)O)C(C)C)C(C)C | 0% | 0.2% | 
 | CNCC(=O)N[C@@H](CCCN=C(N)N)C(=O)N[C@H](C(=O)N[C@@H](Cc1cc(Cl)c(O)c(Cl)c1)C(=O)N[C@H](C(=O)N[C@@H](Cc1c[nH]cn1)C(=O)N1CCC[C@H]1C(=O)N[C@@H](Cc1ccccc1)C(=O)O)C(C)C)C(C)C | 22% | 19% | 
87% | CNCC(=O)N[C@@H](CCCN=C(N)N)C(=O)N[C@H](C(=O)N[C@@H](Cc1ccc(O)c(Cl)c1)C(=O)N[C@H](C(=O)N[C@@H](Cc1c[nH]cn1)C(=O)N1CCC[C@@H]1C(=O)N[C@@H](Cc1ccccc1)C(=O)O)C(C)C)C(C)C |  |  | 
2.6% | CNCC(=O)N[C@@H](CCCN=C(N)N)C(=O)N[C@H](C(=O)N[C@@H](Cc1ccc(N=[N+]=[N-])cc1)C(=O)N[C@H](C(=O)N[C@@H](Cc1c[nH]cn1)C(=O)N1CCC[C@@H]1C(=O)N[C@@H](Cc1ccccc1)C(=O)O)C(C)C)C(C)C |  |  | 
75% | CNCC(=O)N[C@@H](CCCN=C(N)N)C(=O)N[C@H](C(=O)N[C@@H](Cc1ccc(O)c([N+](=O)[O-])c1)C(=O)N[C@H](C(=O)N[C@@H](Cc1c[nH]cn1)C(=O)N1CCC[C@@H]1C(=O)N[C@@H](Cc1ccccc1)C(=O)O)C(C)C)C(C)C |  |  | 
 | CNCC(=O)N[C@@H](CCCN=C(N)N)C(=O)N[C@H](C(=O)N[C@@H](Cc1ccc(S)cc1)C(=O)N[C@H](C(=O)N[C@@H](Cc1c[nH]cn1)C(=O)N1CCC[C@H]1C(=O)N[C@@H](Cc1ccccc1)C(=O)O)C(C)C)C(C)C | 0.9% |  | 
3.8% | CNCC(=O)N[C@@H](CCCN=C(N)N)C(=O)N[C@H](C(=O)N[C@@H](Cc1ccc(S(N)(=O)=O)cc1)C(=O)N[C@H](C(=O)N[C@@H](Cc1c[nH]cn1)C(=O)N1CCC[C@@H]1C(=O)N[C@@H](Cc1ccccc1)C(=O)O)C(C)C)C(C)C |  |  | 
 | CNCC(=O)N[C@@H](CCCN=C(N)N)C(=O)N[C@H](C(=O)N[C@@H](Cc1cc(I)c(N)c(I)c1)C(=O)N[C@H](C(=O)N[C@@H](Cc1c[nH]cn1)C(=O)N1CCC[C@H]1C(=O)N[C@@H](Cc1ccccc1)C(=O)O)C(C)C)C(C)C | 2.7% | 5.3% | 
 | CNCC(=O)N[C@@H](CCCN=C(N)N)C(=O)N[C@H](C(=O)N[C@@H](Cc1ccc(O)c(N)c1)C(=O)N[C@H](C(=O)N[C@@H](Cc1c[nH]cn1)C(=O)N1CCC[C@H]1C(=O)N[C@@H](Cc1ccccc1)C(=O)O)C(C)C)C(C)C | 120% | 184% | 
0% | CNCC(=O)N[C@@H](CCCN=C(N)N)C(=O)N[C@H](C(=O)N[C@@H](Cc1ccc(S(=O)(=O)O)cc1)C(=O)N[C@H](C(=O)N[C@@H](Cc1c[nH]cn1)C(=O)N1CCC[C@@H]1C(=O)N[C@@H](Cc1ccccc1)C(=O)O)C(C)C)C(C)C |  |  | 
 | CNCC(=O)N[C@@H](CCCN=C(N)N)C(=O)N[C@H](C(=O)N[C@@H](Cc1ccc(S(=O)(=O)O)cc1)C(=O)N[C@H](C(=O)N[C@@H](Cc1c[nH]cn1)C(=O)N1CCC[C@H]1C(=O)N[C@@H](Cc1ccccc1)C(=O)O)C(C)C)C(C)C | 0% | 0% | 
 | CNCC(=O)N[C@@H](CCCN=C(N)N)C(=O)N[C@H](C(=O)N[C@@H](Cc1ccc(S(N)(=O)=O)cc1)C(=O)N[C@H](C(=O)N[C@@H](Cc1c[nH]cn1)C(=O)N1CCC[C@H]1C(=O)N[C@@H](Cc1ccccc1)C(=O)O)C(C)C)C(C)C | 3.2% | 0.9% | 
 | CNCC(=O)N[C@@H](CCCN=C(N)N)C(=O)N[C@H](C(=O)N[C@@H](Cc1cc([N+](=O)[O-])c(O)c([N+](=O)[O-])c1)C(=O)N[C@H](C(=O)N[C@@H](Cc1c[nH]cn1)C(=O)N1CCC[C@H]1C(=O)N[C@@H](Cc1ccccc1)C(=O)O)C(C)C)C(C)C | 7.8% | 0.5% | 
18% | CNCC(=O)N[C@@H](CCCN=C(N)N)C(=O)N[C@H](C(=O)N[C@@H](Cc1ccccc1)C(=O)N[C@H](C(=O)N[C@@H](Cc1c[nH]cn1)C(=O)N1CCC[C@@H]1C(=O)N[C@@H](Cc1ccccc1)C(=O)O)C(C)C)C(C)C |  |  | 
 | CNCC(=O)N[C@@H](CCCN=C(N)N)C(=O)N[C@H](C(=O)N[C@@H](Cc1ccc(N=[N+]=[N-])cc1)C(=O)N[C@H](C(=O)N[C@@H](Cc1c[nH]cn1)C(=O)N1CCC[C@H]1C(=O)N[C@@H](Cc1ccccc1)C(=O)O)C(C)C)C(C)C | 0.3% |  | 
 | CNCC(=O)N[C@@H](CCCN=C(N)N)C(=O)N[C@H](C(=O)N[C@@H](Cc1ccc(N)cc1)C(=O)N[C@H](C(=O)N[C@@H](Cc1c[nH]cn1)C(=O)N1CCC[C@H]1C(=O)N[C@@H](Cc1ccccc1)C(=O)O)C(C)C)C(C)C | 15% | 14% | 
1.5% | CNCC(=O)N[C@@H](CCCN=C(N)N)C(=O)N[C@H](C(=O)N[C@@H](Cc1ccc([N+](=O)[O-])cc1)C(=O)N[C@H](C(=O)N[C@@H](Cc1c[nH]cn1)C(=O)N1CCC[C@@H]1C(=O)N[C@@H](Cc1ccccc1)C(=O)O)C(C)C)C(C)C |  |  | 
 | CNCC(=O)N[C@@H](CCCN=C(N)N)C(=O)N[C@H](C(=O)N[C@@H](Cc1ccccc1)C(=O)N[C@H](C(=O)N[C@@H](Cc1c[nH]cn1)C(=O)N1CCC[C@H]1C(=O)N[C@@H](Cc1ccccc1)C(=O)O)C(C)C)C(C)C |  |  | Activity (Oryctolagus cuniculus [4]): 9.8%; Activity (Rattus norvegicus [5]): 8.1%
132% | CNCC(=O)N[C@@H](CCCN=C(N)N)C(=O)N[C@H](C(=O)N[C@@H](Cc1ccc(O)c(N)c1)C(=O)N[C@H](C(=O)N[C@@H](Cc1c[nH]cn1)C(=O)N1CCC[C@@H]1C(=O)N[C@@H](Cc1ccccc1)C(=O)O)C(C)C)C(C)C |  |  | 
 | CNCC(=O)N[C@@H](CCCN=C(N)N)C(=O)N[C@H](C(=O)N[C@@H](Cc1ccc(O)c(Cl)c1)C(=O)N[C@H](C(=O)N[C@@H](Cc1c[nH]cn1)C(=O)N1CCC[C@H]1C(=O)N[C@@H](Cc1ccccc1)C(=O)O)C(C)C)C(C)C | 103% | 82% | 
28% | CNCC(=O)N[C@@H](CCCN=C(N)N)C(=O)N[C@H](C(=O)N[C@@H](Cc1cc(Cl)c(O)c(Cl)c1)C(=O)N[C@H](C(=O)N[C@@H](Cc1c[nH]cn1)C(=O)N1CCC[C@@H]1C(=O)N[C@@H](Cc1ccccc1)C(=O)O)C(C)C)C(C)C |  |  | 
 | CNCC(=O)N[C@@H](CCCN=C(N)N)C(=O)N[C@H](C(=O)N[C@@H](Cc1ccc(O)cc1)C(=O)N[C@H](C(=O)N[C@@H](Cc1c[nH]cn1)C(=O)N1CCC[C@H]1C(=O)N[C@@H](Cc1ccccc1)C(=O)O)C(C)C)C(C)C (H-[Sar]RVYVHPF-OH) | 100% | 100% | 
 | CNCC(=O)N[C@@H](CCCN=C(N)N)C(=O)N[C@H](C(=O)N[C@@H](Cc1ccc(O)c([N+](=O)[O-])c1)C(=O)N[C@H](C(=O)N[C@@H](Cc1c[nH]cn1)C(=O)N1CCC[C@H]1C(=O)N[C@@H](Cc1ccccc1)C(=O)O)C(C)C)C(C)C | 38% | 16% | 
